In brackets after ≈: the same amount, converted by molar mass.
What was measured:
Type in all cases: functional
[1] = tested on: Escherichia coli; assay: Minimum inhibitory concentration against Escherichia coli
[2] = tested on: Mus musculus; assay: In vivo effective dose against Pasteurella multocida infection in mouse
Procedure, shortened: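 Mice infected with P. multocida serotype 5A. Subcutaneous dosing 0.5 h post-infection at 5 to 80 mg/kg. ED50 calculated from the number of mice surviving four days after infection.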

[3] = tested on: Pasteurella multocida; assay: Minimum inhibitory concentration against Pasteurella multocida
Procedure, shortened: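 P. multocida strain 59A0067 (turkey origin), grown overnight on BHI plates; colonies in saline at OD625 0.09 (0.5 McFarland), diluted 1:100 in BHI broth. Two-fold serial dilutions in BHI microdilution, about 5×10⁵ cfu/mL final, 37 °C for 18 h. MIC is the lowest concentration with A600 ≤ 0.025.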

MIC [1]: 3.13 mg/L (≈ 3.94 µM) | MIC [3]: 0.1 mg/L (≈ 0.126 µM)
SMILES: CC[C@H]1OC(=O)[C@H](C)[C@@H](O[C@H]2C[C@@](C)(OC)[C@@](O)(CSC)[C@H](C)O2)[C@H](C)[C@@H](O[C@@H]2O[C@H](C)C[C@H](N(C)C)[C@H]2O)[C@](C)(O)C[C@@H](C)CN[C@H](C)[C@@H](O)[C@]1(C)O
ED50 [2]: 44 mg/kg

Reference: ChEMBL document CHEMBL1136530, “Synthesis, stereochemical assignment and biological activity of a novel series of C-4" modified aza-macrolides” (2003)
